How the values were obtained:
L1210 = experiment: Inhibitory activity was measured against murine L1210 leukemia cells.; format: functional, cell-based; details: Mus musculus
Summary of the method: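 Exponentially growing L1210 cells in RPMI were exposed to a range of concentrations for 72 h (37 °C, 5% CO2), with quadruplicate wells and medium-only controls. MTT (2.5 mg/mL in PBS) was added at 65 h, and formazan was dissolved in DMSO after 7 more h. IC50 is 50% growth inhibition versus untreated control; replicate CV <15%.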

[1] = Half life period at 200 ug/mL concentration of prodrug in the presence of 0.1 ug/mL Beta-glucuronidase (Escherichia coli) in phosphate buffer; details: in vitro
Escherichia coli = experiment: Half life period at 200 ug/mL concentration of prodrug in the presence of 1 ug/mL Beta-glucuronidase (Escherichia coli) in phosphate buffer; details: in vitro

Row | Structure (SMILES) | IC50 (L1210) [µM] | T1/2 [1] [min] | T1/2 (Escherichia coli) [min]
1 | COc1cccc2c1C(=O)c1c(O)c3c(c(O)c1C2=O)C[C@@](O)(C(=O)CO)C[C@@H]3O[C@H]1C[C@@H](NC(=O)OCc2cc(Cl)ccc2O[C@@H]2O[C@@H](C(=O)O)[C@@H](O)[C@H](O)[C@@H]2O)[C@H](O)[C@H](C)O1 | 16.6 | > 240 | 30
2 | COc1cccc2c1C(=O)c1c(O)c3c(c(O)c1C2=O)C[C@@](O)(C(C)=O)C[C@@H]3O[C@H]1C[C@@H](NC(=O)OCc2ccc(O[C@@H]3O[C@@H](C(=O)O)[C@@H](O)[C@H](O)[C@@H]3O)cc2)[C@H](O)[C@H](C)O1 | > 10 |  | 
3 | COC(=O)[C@@H]1O[C@@H](Oc2ccccc2COC(=O)N[C@@H]2C[C@H](O[C@H]3C[C@](O)(C(C)=O)Cc4c(O)c5c(c(O)c43)C(=O)c3c(OC)cccc3C5=O)O[C@@H](C)[C@H]2O)[C@@H](OC(C)=O)[C@@H](OC(C)=O)[C@@H]1OC(C)=O | 5.5 |  | 
4 | COc1cccc2c1C(=O)c1c(O)c3c(c(O)c1C2=O)C[C@@](O)(C(C)=O)C[C@@H]3O[C@H]1C[C@H](N)[C@H](O)[C@H](C)O1 [DAUNORUBICIN] | 0.03 |  | 

Continued, values first:

Row | IC50 (L1210) [µM] | T1/2 [1] [min] | T1/2 (Escherichia coli) [min] | Structure (SMILES)
5 | 16.6 | 216 |  | COc1cccc2c1C(=O)c1c(O)c3c(c(O)c1C2=O)C[C@@](O)(C(=O)CO)C[C@@H]3O[C@H]1C[C@@H](NC(=O)OCc2cc([N+](=O)[O-])ccc2O[C@@H]2O[C@@H](C(=O)O)[C@@H](O)[C@H](O)[C@@H]2O)[C@H](O)[C@H](C)O1
6 | 31 | 30 |  | COc1cccc2c1C(=O)c1c(O)c3c(c(O)c1C2=O)C[C@@](O)(C(=O)CO)C[C@@H]3O[C@H]1C[C@@H](NC(=O)OCc2cc(F)ccc2O[C@@H]2O[C@@H](C(=O)O)[C@@H](O)[C@H](O)[C@@H]2O)[C@H](O)[C@H](C)O1
7 | 2.21 | 37 |  | COc1cccc2c1C(=O)c1c(O)c3c(c(O)c1C2=O)C[C@@](O)(C(=O)CO)C[C@@H]3O[C@H]1C[C@@H](NC(=O)OCc2ccc(O[C@@H]3O[C@@H](C(=O)O)[C@@H](O)[C@H](O)[C@@H]3O)c([N+](=O)[O-])c2)[C@H](O)[C@H](C)O1
8 | 17 | 55 |  | COc1cccc2c1C(=O)c1c(O)c3c(c(O)c1C2=O)C[C@@](O)(C(=O)CO)C[C@@H]3O[C@H]1C[C@@H](NC(=O)OCc2ccc(O[C@@H]3O[C@@H](C(=O)O)[C@@H](O)[C@H](O)[C@@H]3O)c(Cl)c2)[C@H](O)[C@H](C)O1
9 | 8.8 | 26 |  | COc1cccc2c1C(=O)c1c(O)c3c(c(O)c1C2=O)C[C@@](O)(C(=O)CO)C[C@@H]3O[C@H]1C[C@@H](NC(=O)OCc2ccc(O[C@@H]3O[C@@H](C(=O)O)[C@@H](O)[C@H](O)[C@@H]3O)c(F)c2)[C@H](O)[C@H](C)O1
